dFosB act – enhances mouse delta FosB homodimer DNA binding. P13346. purified delta FosB, TAMRA-CDK5 oligo fluorescence polarization; percent of positive-control signal above neutral wells. activation, % at 25 µM. 340,000 compounds, 0.99% hits. AID 493131;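 active means mean activation above about 17%, with every replicate also reaching it, limit read from the data, passing the limit was not always enough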
SR-BI DiI inh – mouse SR-BI HDL lipid transfer inhibition; Q61009; ldlA[mSR-BI] CHO cells, DiI-HDL uptake fluorescence, 3 h; inhibition, % at 12.5 µM; 320,000 compounds, 0.96% hits; AID 488896;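 active means mean replicate inhibition of at least 70% and a set share of replicates each scoring 70 or more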
SR-BI uptake up – SR-BI HDL lipid transfer activation. CHO ldlA[mSR-BI] cells, DiI-HDL uptake fluorescence, 3 h; 100 = double the neutral-control signal. activation, % at 12.5 µM. 320,000 compounds, 0.096% hits. AID 504775;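 active means mean replicate activation of at least 60% and every replicate at or above 60%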
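Assay system: LDL receptor-deficient CHO ldlA cells overexpressing murine SR-BI / Medium: BSA-supplemented, HEPES-buffered Ham's F12, pH 7.4 / Probe or stimulus: DiI-labelled HDL at 10 µg/mL final / Timing: compound with DiI-HDL co-incubation, 3 h at 37 °C / Technique: bottom-read cell fluorescence after medium removal, ex 550/em 595 nm / Measure: HDL uptake via cellular fluorescence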
Dyrk1A ADPGlo – blocks rat Dyrk1A kinase activity; ADP-Glo luminescence, NFATc1 peptide; inhibition, % at 12.5 µM; 310,000 compounds, 0.43% hits; AID 504441
NSD2 inh – NSD2 (human) methyltransferase inhibition | 310,000 compounds, 0.54% hits | AID 743445 | NSD2 peptide methylation, AlphaScreen, 120 min | O96028 | inhibition, % at 12.5 µM
CDK5 p35 inh – CDK5/p35 (human) kinase inhibition | inhibition, % at 10 µM | Recombinant CDK5/p35, ADP-Glo luminescence, 60 min | 330,000 compounds, 0.01% hits | Q00535+Q15078;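 active means highest replicate inhibition of at least 50% and at least 75% of replicates reaching 50%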
Target sequence (Q00535 whole entry, looked up): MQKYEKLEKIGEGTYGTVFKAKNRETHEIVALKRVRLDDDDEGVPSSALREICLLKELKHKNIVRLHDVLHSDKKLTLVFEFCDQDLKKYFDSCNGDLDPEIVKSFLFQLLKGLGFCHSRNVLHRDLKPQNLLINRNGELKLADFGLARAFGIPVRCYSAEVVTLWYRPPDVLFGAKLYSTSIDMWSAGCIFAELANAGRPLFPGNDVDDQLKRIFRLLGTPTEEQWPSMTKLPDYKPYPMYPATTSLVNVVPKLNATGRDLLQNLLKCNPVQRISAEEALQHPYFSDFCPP
Target sequence (Q15078 whole entry, looked up): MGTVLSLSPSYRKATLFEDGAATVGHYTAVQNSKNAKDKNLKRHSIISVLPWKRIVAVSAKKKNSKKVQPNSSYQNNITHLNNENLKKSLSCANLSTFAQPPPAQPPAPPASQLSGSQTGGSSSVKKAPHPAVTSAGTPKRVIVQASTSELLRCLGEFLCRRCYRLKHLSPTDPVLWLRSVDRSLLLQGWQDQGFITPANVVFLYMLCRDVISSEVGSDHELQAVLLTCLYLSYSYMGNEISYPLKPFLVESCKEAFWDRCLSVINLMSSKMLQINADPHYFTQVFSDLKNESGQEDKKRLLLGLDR
Each line names hits and unclear results; the compound was inactive in the other large screens. Only some compounds are listed: those with a hit (about 2.5% of all), similar ones and a draw of the others. Unless noted, no stated cut-off is given here; in the data, active means inhibition above about 50%; inactive means the rest.

CC(=O)N1CCc2cc(Br)c(S(=O)(=O)CCC(=O)N3CCN(c4ccccn4)CC3)cc21	none (no result: dFosB act, SR-BI DiI inh, SR-BI uptake up, Dyrk1A ADPGlo, CDK5 p35 inh)
CC(=O)c1ccc(NC(=O)COC(=O)c2ccccc2Sc2ccccc2C#N)cc1	dFosB act 40
Cc1nn(-c2ccccc2)c(N2CCCC2)c1/C=N/NC(=O)c1ccccc1O	none
CCOc1cc(/C=N/Nc2nc(-c3cccc(S(=O)(=O)N4CCCC4)c3)cs2)ccc1O	SR-BI DiI inh 98
COc1ccc(CN2CCN(CCSc3ccc(C)cc3)CC2)c(OC)c1OC	none
CCN1C(=O)[C@H]2[C@H]3CN=C(SCc4ccc(Cl)cc4)N3[C@@](CC)(C(=O)OC)[C@H]2C1=O	none (no result: NSD2 inh)
CCOC(=O)c1[nH]cnc1N=Nc1c(O)ccc2ccccc12	SR-BI DiI inh 80
CCC(=O)N1CCCc2cc(S(=O)(=O)CCC(=O)Nc3ccccc3C)ccc21	none (no result: SR-BI uptake up)
Cc1ccc(-c2cc(C(=O)Nc3c(C)n(C)n(-c4ccccc4)c3=O)c3ccccc3n2)cc1	SR-BI DiI inh 74
CCOc1cc(NC(=O)c2ccccn2)c(OCC)cc1NC(=O)c1cccc(C)c1	SR-BI DiI inh 71
CC1(C)Cc2c(sc(NC(=O)c3ccc(C(=O)c4ccccc4)cc3)c2C(N)=O)C(C)(C)N1	dFosB act 43.9
Cc1cc(C(=O)Nc2sc3c(c2C#N)CCCCC3)cs1	SR-BI DiI inh 79
O=C(CSc1nnc(NC2CCCCC2)s1)Nc1ccc2c(c1)C(=O)c1ccccc1C2=O	SR-BI DiI inh 73
COc1ccc(S(=O)(=O)N2CCN(C(=O)c3cc(-c4ccccc4OC)n[nH]3)CC2)cc1	none (no result: NSD2 inh)
Cc1nn(-c2ccccc2)c(N2CCCC2)c1/C=N/NC(=O)c1cc(-c2cccnc2)nc2ccccc12	SR-BI DiI inh 89
Nc1ccc(N(c2ccccc2)c2ccc(N)cc2)cc1	dFosB act 23
O=C(N/N=C/c1ccc(OC(=O)c2ccco2)cc1)c1ccncc1	none
CCCn1c(N)c(C(=O)COC(=O)/C=C/c2ccc(OC(F)F)c(OC)c2)c(=O)[nH]c1=O	dFosB act 22
O=C(O)CC1(CC(=O)NCc2ccccn2)CCCCC1	none
CCOC(=O)c1c(NC(=O)c2c(-c3ccccc3)noc2C)sc(C)c1-c1ccccc1	SR-BI DiI inh 75
O=C(OCc1ccccc1C(F)(F)F)c1ccc(Br)c(S(=O)(=O)N2CCOCC2)c1	none (no result: Dyrk1A ADPGlo)
S=C(Nc1ccc2nsnc2c1)N1CCCCCC1	NSD2 inh 153
CC(NCc1ccco1)C(=O)N1CCCN(C)CC1 (centres undefined)	none (no result: dFosB act, SR-BI DiI inh, SR-BI uptake up, Dyrk1A ADPGlo, CDK5 p35 inh)
CCOC(=O)C1CCN(C(=O)c2ccc(OCC(=O)Nc3ccc(OCC)cc3)c(OC)c2)CC1	SR-BI DiI inh 83
CCn1c(C)c(C(=O)c2ccccc2)c(C#N)c1C(=O)O	none (no result: Dyrk1A ADPGlo)
COCCCNC(=O)c1nnn2c1nc(N)c1cc(Cl)ccc12	none (no result: dFosB act, SR-BI DiI inh, SR-BI uptake up, Dyrk1A ADPGlo, CDK5 p35 inh)
Cc1nn2c(COc3ccc(NC(=O)C(C)C)cc3)nnc2c2ccccc12	none
CS(=O)(=O)c1ccc(Cl)c(NC(=O)C2CCCCN2S(=O)(=O)c2ccccc2)c1 (centres undefined)	none (no result: Dyrk1A ADPGlo)
Cc1cc(Br)ccc1NC(=O)CN(C)C(=O)c1ccccc1OCc1c(C)noc1C	none (no result: dFosB act, SR-BI DiI inh, SR-BI uptake up, Dyrk1A ADPGlo, CDK5 p35 inh)
CCC(CO)Oc1cc(NC(=O)c2cccc([N+](=O)[O-])c2)c2ncn(C(C)C)c2c1 (centres undefined)	SR-BI DiI inh 75 (no result: NSD2 inh)
COc1ccc(C(=O)Nc2ccccc2NC(=O)c2ccc(OC)c(OC)c2)cc1OC	none (no result: dFosB act, SR-BI DiI inh, SR-BI uptake up, Dyrk1A ADPGlo, CDK5 p35 inh)
CCOc1cccc2sc(N(CCCN(C)C)C(=O)c3ccc(S(=O)(=O)N(CC)Cc4ccccc4)cc3)nc12	none
Cc1cc(C)c(NC(=O)Cn2nnc(C(=O)Nc3ccc(F)cc3F)c2N)c(C)c1	dFosB act 25
Cc1cc(C)n(-c2ccc(C(=O)Nc3ccccc3N3CCOCC3)cc2)n1	SR-BI DiI inh 80
COc1ccc(CCNC(=O)C2CCCN(c3nc4ccccc4s3)C2)cc1OC (centres undefined)	SR-BI DiI inh 79.3
COc1ccc2nc(C)cc(Nc3ccc(N4CCN(C)CC4)cc3)c2c1	dFosB act 77
Oc1ccc2ccccc2c1N=Nc1ccccn1	none
COc1ccccc1NC(=O)c1ccc(Cl)c(S(=O)(=O)NCc2ccco2)c1	none
